Measured values taken from ChEMBL document CHEMBL1944509, “Methyl-monofluorination of ibuprofen selectively increases its inhibitory activity toward cyclooxygenase-1 leading to enhanced analgesic activity and reduced gastric damage in vivo” (Bioorg Med Chem Lett, 2011).

Experiments:
[1] = test system: Mus musculus; assay: Analgesic activity in Swiss albino mouse assessed as inhibition of acetic acid-induced writhing at 30 mg/kg, ig administered 1 hr before acetic acid challenge measured 10 mins post acetic acid challenge; type: functional; settings: po, route intragastric
Summary of the method: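 Male Swiss albino mice (22–24 g), three groups, n = 8; drug suspended in 0.5% CMC given i.g. (0.3 ml/10 g) 1 h before i.p.-unspecified injection of 1% (v/v) acetic acid at 0.1 ml/10 g. Writhes counted for 10 min starting 10 min after acetic acid; activity as percent decrease in writhing versus vehicle control; mean ± SEM, ANOVA then t-test.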

[2] = Plasma concentration in ICR mouse at 5 mg/kg, iv after 1 hr by HPLC/MS/MS analysis; type: ADME, organism-based; design: dose 5 mg/kg, route intravenous
[3] = test system: Nucleic Acid; assay: Ratio of drug level in brain to plasma in ICR mouse at 5 mg/kg, iv after 4 hrs by HPLC/MS/MS analysis; type: ADME, organism-based; design: dose 5 mg/kg, route intravenous
[4] = test system: Nucleic Acid; assay: Ratio of drug level in brain to plasma in ICR mouse at 10 mg/kg, po after 6 hrs by HPLC/MS/MS analysis; type: ADME, organism-based; design: dose 10 mg/kg, route oral
[5] = test system: Rattus norvegicus; assay: Gastrointestinal toxicity in Wistar rat assessed as ulcerogenic effect at 100 mg/kg, po measured after 17 hrs post treatment (Rvb =0.50 +/- 0.41); type: organism-based; design: dose 100 mg/kg, route oral; settings: in vivo
Summary of the method: (§1)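 Wistar rats, 150–200 g, eight per group, fasted at least 8 h with water ad libitum. Drug is given orally as a 0.5% CMC suspension at 10 ml/kg; controls get 0.5% CMC. Food is returned after 30 min. At 17 h rats are killed with CO₂ and stomachs removed. Damage score is the summed lesion lengths in mm per rat; mean ± SEM.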

[6] = test system: Nucleic Acid; assay: Ratio of drug level in brain to plasma in ICR mouse at 10 mg/kg, po after 0.25 hrs by HPLC/MS/MS analysis; type: ADME, organism-based; design: dose 10 mg/kg, route oral
[7] = test system: Nucleic Acid; assay: Ratio of drug level in brain to plasma in ICR mouse at 5 mg/kg, iv after 6 hrs by HPLC/MS/MS analysis; type: ADME, organism-based; design: dose 5 mg/kg, route intravenous
[8] = molecular target: T1, Prostaglandin G/H synthase 2 (Homo sapiens, UniProt P35354); assay: Inhibition of COX2 in LPS-stimulated and PMA-treated human U937 cells assessed as PGE2 production after 15 mins by ELISA; type: cell-based, U-937
T1 sequence (P35354 whole entry): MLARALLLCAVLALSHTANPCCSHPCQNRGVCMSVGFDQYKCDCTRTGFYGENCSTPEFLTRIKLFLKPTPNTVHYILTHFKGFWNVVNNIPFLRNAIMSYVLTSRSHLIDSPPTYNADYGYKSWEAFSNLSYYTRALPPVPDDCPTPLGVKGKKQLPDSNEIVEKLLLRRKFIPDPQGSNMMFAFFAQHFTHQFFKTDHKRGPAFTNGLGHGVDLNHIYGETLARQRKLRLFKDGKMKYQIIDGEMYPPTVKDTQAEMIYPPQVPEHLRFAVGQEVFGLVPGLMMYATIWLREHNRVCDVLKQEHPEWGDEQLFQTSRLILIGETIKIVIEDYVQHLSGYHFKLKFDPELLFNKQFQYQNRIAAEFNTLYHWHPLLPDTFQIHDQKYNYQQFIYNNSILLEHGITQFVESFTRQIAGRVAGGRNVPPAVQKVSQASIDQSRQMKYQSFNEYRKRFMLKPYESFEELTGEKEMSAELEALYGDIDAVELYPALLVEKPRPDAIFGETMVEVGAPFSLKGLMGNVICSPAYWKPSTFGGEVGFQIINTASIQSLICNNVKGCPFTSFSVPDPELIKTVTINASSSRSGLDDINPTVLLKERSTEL

[9] = test system: Mus musculus; assay: Ratio of drug level in brain to plasma in ICR mouse at 10 mg/kg, po
[10] = test system: Nucleic Acid; assay: Ratio of drug level in brain to plasma in ICR mouse at 10 mg/kg, po after 0.083 hrs by HPLC/MS/MS analysis; type: ADME, organism-based; design: dose 10 mg/kg, route oral
[11] = Clearance in ICR mouse at 5 mg/kg, iv; type: ADME, organism-based; design: dose 5 mg/kg, route intravenous; settings: in vivo
[12] = test system: Nucleic Acid; assay: Ratio of drug level in brain to plasma in ICR mouse at 5 mg/kg, iv after 1 hr by HPLC/MS/MS analysis; type: ADME, organism-based; design: dose 5 mg/kg, route intravenous
[13] = test system: Rattus norvegicus; assay: Gastrointestinal toxicity in Wistar rat assessed as ulcerogenic effect at 108.8 mg/kg, po measured after 17 hrs post treatment (Rvb =0.50 +/- 0.41); type: organism-based; design: dose 108.8 mg/kg, route oral; settings: in vivo; summary of the method: as §1
[14] = test system: Nucleic Acid; assay: Ratio of drug level in brain to plasma in ICR mouse at 10 mg/kg, po after 2 hrs by HPLC/MS/MS analysis; type: ADME, organism-based; design: dose 10 mg/kg, route oral
[15] = test system: Nucleic Acid; assay: Ratio of drug level in brain to plasma in ICR mouse at 10 mg/kg, po after 4 hrs by HPLC/MS/MS analysis; type: ADME, organism-based; design: dose 10 mg/kg, route oral
[16] = Apparent half life in ICR mouse at 5 mg/kg, iv; type: ADME, organism-based; design: dose 5 mg/kg, route intravenous; settings: in vivo, read-out: t1/2(app) (converted)
[17] = test system: Rattus norvegicus; assay: Antiinflammatory activity in Wistar albino rat assessed as inhibition of carrageenan-induced paw edema at 33.6 mg/kg, ig administered 1 hr before carrageenan challenge measured after 4 hrs post carrageenan challenge by plethysmometer; type: functional; settings: po, route intragastric
Summary of the method: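 Male Wistar rats (140–160 g), three groups of eight; drug as 0.5% CMC suspension i.g., controls given CMC only. 1 h later, 0.1 ml of 0.1% carrageenan in 0.9% NaCl injected sub-plantar into right hind paw. Paw volume read by plethysmometer hourly to 6 h and at 24 h; inhibition % = (Vc − Vt)/Vc × 100 from mean volume increases; mean ± SEM.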

[18] = Apparent half life in ICR mouse at 10 mg/kg, po; type: ADME, organism-based; design: dose 10 mg/kg, route oral; settings: in vivo, read-out: t1/2(app) (converted)
[19] = Apparent volume of distribution in ICR mouse at 5 mg/kg, iv; type: ADME, organism-based; design: dose 5 mg/kg, route intravenous; settings: in vivo, read-out: Vz
[20] = molecular target: Prostaglandin G/H synthase 1 (Homo sapiens, UniProt P23219); assay: Ratio of ibuprofen IC50 to compound IC50 for human COX1 in HEL 92.1.7 cells
[21] = test system: Mus musculus; assay: Ratio of drug level in brain to plasma in ICR mouse at 5 mg/kg, iv

SMILES: CC(C)Cc1ccc([C@H](C)C(=O)O)cc1 [DEXIBUPROFEN]
- inhibition in vivo at 30 mg/kg [1]: 68.7%
- concentration at 1 h [2]: 9960 ng/mL
- BPR [3]: 0.044 mL/g
- BPR [4]: 0.036 mL/g
- Activity [5]: Toxic
- BPR [6]: 0.029 mL/g
- BPR [7]: 0.059 mL/g

SMILES: CC(C)Cc1ccc([C@H](CF)C(=O)O)cc1
- IC50 [8]: 530 nM
- BPR [9]: 0.025 mL/g
- BPR [10]: 0.027 mL/g
- concentration at 1 h [2]: 6160 ng/mL
- clearance [11]: 3.5 mL/min/kg
- BPR [12]: 0.041 mL/g
- Activity [13]: Toxic
- BPR [14]: 0.03 mL/g
- BPR [15]: 0.032 mL/g
- half-life [16]: 52.8 min
- inhibition in vivo at 33.6 mg/kg [17]: 41.3%
- half-life [18]: 45 min
- BPR [6]: 0.03 mL/g
- Vd [19]: 0.27 L/kg
- Ratio IC50 [20]: 80
- BPR [21]: 0.031 mL/g
